Where a SMILES comes first, the peptide text is derived from it. The star is where a group is joined. Myristoyl = CCCCCCCCCCCCCC(=O)*
Key:
[1] = target: T1, PKMζ (Rattus norvegicus, UniProt P09217); assay: LANCE TR-FRET in vitro kinase assay, purified PKMζ; format: biochemical
T1 sequence (P09217 1-409 isoform P09217-2): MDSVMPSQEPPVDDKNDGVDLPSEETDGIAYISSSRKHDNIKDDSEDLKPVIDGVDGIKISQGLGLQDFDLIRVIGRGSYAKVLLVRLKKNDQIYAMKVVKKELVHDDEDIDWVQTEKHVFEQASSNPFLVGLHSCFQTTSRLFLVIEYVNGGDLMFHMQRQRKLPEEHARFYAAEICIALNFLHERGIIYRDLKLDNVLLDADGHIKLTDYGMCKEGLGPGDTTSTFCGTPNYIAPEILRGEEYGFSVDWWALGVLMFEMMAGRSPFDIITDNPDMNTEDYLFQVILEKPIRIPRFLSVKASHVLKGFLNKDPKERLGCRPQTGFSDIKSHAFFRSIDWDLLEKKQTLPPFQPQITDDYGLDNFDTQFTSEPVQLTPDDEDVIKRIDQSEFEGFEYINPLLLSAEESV

[2] = system: Prkcz−/− mice (drug reward memory); assay: Cocaine conditioned place preference, non-cannulated Prkcz−/− mice; format: in vivo; details: cocaine 10 mg/kg i.p.; male mice; t=0.153, P=0.88
[3] = target: T2, PKCζ (Rattus norvegicus, UniProt P09217); assay: LANCE TR-FRET in vitro kinase assay, purified PKCζ; format: biochemical
T2 sequence (P09217 1-592): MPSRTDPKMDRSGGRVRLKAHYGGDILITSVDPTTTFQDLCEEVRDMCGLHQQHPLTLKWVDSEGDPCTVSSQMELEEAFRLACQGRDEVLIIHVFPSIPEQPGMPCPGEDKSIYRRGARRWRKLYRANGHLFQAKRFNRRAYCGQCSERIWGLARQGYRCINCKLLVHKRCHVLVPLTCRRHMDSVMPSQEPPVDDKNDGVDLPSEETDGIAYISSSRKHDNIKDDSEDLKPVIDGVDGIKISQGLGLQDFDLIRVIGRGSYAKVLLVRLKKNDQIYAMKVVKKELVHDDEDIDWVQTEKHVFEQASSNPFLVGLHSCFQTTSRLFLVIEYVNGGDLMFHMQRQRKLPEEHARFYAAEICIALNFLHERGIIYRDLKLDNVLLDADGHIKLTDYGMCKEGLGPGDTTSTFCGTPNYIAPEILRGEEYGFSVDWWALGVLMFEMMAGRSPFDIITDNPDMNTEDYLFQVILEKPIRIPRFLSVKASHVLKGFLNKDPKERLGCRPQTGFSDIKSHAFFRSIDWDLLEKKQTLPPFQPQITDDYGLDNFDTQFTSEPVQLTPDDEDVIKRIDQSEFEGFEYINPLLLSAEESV

[4] = target: T3, PKCι (Rattus norvegicus, UniProt F1M7Y5); assay: LANCE TR-FRET in vitro kinase assay, purified PKCι; format: biochemical
T3 sequence (F1M7Y5 1-596): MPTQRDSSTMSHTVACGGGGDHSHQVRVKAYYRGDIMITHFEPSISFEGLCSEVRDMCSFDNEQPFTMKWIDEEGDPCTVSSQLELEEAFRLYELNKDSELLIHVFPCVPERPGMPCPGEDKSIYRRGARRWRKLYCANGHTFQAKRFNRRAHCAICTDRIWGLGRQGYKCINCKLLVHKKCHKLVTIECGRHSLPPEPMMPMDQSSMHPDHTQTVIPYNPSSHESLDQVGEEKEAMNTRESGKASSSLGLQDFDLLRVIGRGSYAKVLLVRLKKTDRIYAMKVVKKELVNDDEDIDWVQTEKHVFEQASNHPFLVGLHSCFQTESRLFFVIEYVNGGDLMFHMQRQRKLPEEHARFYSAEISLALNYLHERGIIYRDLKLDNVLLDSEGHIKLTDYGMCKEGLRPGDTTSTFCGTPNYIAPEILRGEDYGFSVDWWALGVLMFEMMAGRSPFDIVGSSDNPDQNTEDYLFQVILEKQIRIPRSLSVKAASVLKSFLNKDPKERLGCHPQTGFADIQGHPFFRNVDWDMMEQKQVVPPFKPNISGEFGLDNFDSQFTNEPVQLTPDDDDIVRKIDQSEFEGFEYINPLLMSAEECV

[5] = system: Prkcz−/− mice (cocaine reward memory); format: in vivo; details: ZIP 10 nmol/µl, 1 µl per side into NAc
How it was run: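 Two-chamber CPP with 20-min conditioning sessions; saline or cocaine 10 mg/kg i.p., counterbalanced. Bilateral cannulae placed in the NAc (1.40 mm anterior, ±1.0 mm lateral, −3.8 mm ventral) under ketamine/xylazine, with one week of recovery. ZIP at 10 mM in 0.9% saline, or saline, via injectors 0.7 mm past the guides, left 1 min. Index: cocaine-side time on test minus preconditioning time. Mice with placements outside the NAc (Nissl) and Grubbs outliers excluded.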

[6] = system: cocaine reward memory in rats; details: ZIP injection into the NAc; cited from earlier work
[7] = system: fear memory in rats; details: ZIP administration into the amygdala; cited from earlier work
[8] = system: object location memory in rats; details: ZIP bilaterally into the hippocampus; cited from earlier work

Row | Structure (SMILES) | Ki [1] | inhibition of PKMζ, PKCι and PKCζ compared (Ki), in words ([1]; in vitro kinase assay, PKMζ) | Ki [3] | Ki [4] | other results
1 | COc1ccc2c(c[n+](C)c3c4cc5c(cc4ccc23)OCO5)c1OC [Chelerythrine, chelerythrine] | 76 µM |  |  |  | inhibition of PKMζ with DTT, in words ([1]; 1 mM DTT included): lost all inhibitory activity; appearance in the presence of DTT ([1]; 1 mM DTT present): changed color; inhibition of PKMζ without DTT, in words ([1]; assayed without dithiothreitol (DTT)): weak inhibitor of PKMζ
2 | COC(=O)[C@H]1[C@@H](OC(=O)c2ccccc2)C[C@@H]2CC[C@H]1N2C [cocaine] |  |  |  |  | cocaine CPP index, Prkcz−/− versus wild-type, in words [2]: no genotype difference in the cocaine CPP index
3 | CCCCCCCCCCCCCC(=O)N[C@@H](CCCNC(=N)N)C(=O)N[C@@H](CC(C)C)C(=O)N[C@@H](Cc1ccc(O)cc1)C(=O)N[C@@H](CCCNC(=N)N)C(=O)N[C@@H](CCCCN)C(=O)N[C@@H](CCCNC(=N)N)C(=O)N[C@H](C(=O)N[C@@H](Cc1c[nH]c2ccccc12)C(=O)N[C@@H](CCCNC(=N)N)C(=O)N[C@@H](CO)C(=O)N[C@@H](C)C(=O)NCC(=O)N[C@@H](CCCNC(=N)N)C(=O)O)[C@@H](C)CC [Scrambled ZIP] (Myristoyl-RLYRKRIWRSAGR-OH; N-terminus and C-terminus assumed) | 15.4 µM | inhibited PKMζ, PKCι and PKCζ with similar Ki values | 5.51 µM | 4.92 µM | 
4 | CCCCCCCCCCCCCC(=O)N[C@@H](CO)C(=O)N[C@H](C(=O)N[C@@H](Cc1ccc(O)cc1)C(=O)N[C@@H](CCCNC(=N)N)C(=O)N[C@@H](CCCNC(=N)N)C(=O)NCC(=O)N[C@@H](C)C(=O)N[C@@H](CCCNC(=N)N)C(=O)N[C@@H](CCCNC(=N)N)C(=O)N[C@@H](Cc1c[nH]c2ccccc12)C(=O)N[C@@H](CCCNC(=N)N)C(=O)N[C@@H](CCCCN)C(=O)N[C@@H](CC(C)C)C(=O)O)[C@@H](C)CC [ZIP, myristoylated zeta inhibitory peptide] (Myristoyl-SIYRRGARRWRKL-OH; C-terminus assumed) | 2.11 µM | inhibited PKMζ, PKCι and PKCζ with similar Ki values | 1.7 µM | 1.43 µM | difference in Ki values between ZIP and scrambled ZIP ([1]; PKMζ, in vitro kinase assay): 7.3 -fold; t statistic for ZIP versus saline, cocaine CPP [5]: 2.258; cocaine reward memory, in words [6]: can erase cocaine reward memory; performance in cued fear conditioning, in words [7]: impaired; object location memory performance, in words [8]: impaired
